Measurements of several laboratories.
Compare with care: the assays were run in different laboratories.
Target: Homeodomain-interacting protein kinase 2 (HIPK2, Homo sapiens, UniProt Q9H2X6)

| SMILES | observed | mode | method | tested at | quantity | value |
| --- | --- | --- | --- | --- | --- | --- |
| O=C(O)c1ccc2c(c1)nc(NCCc1cccc(Cl)c1)c1ccncc12 | enzyme activity | inhibitor | radiometric | 1 µM | remaining activity | 20% |
| O=C1NC(c2ccccn2)Sc2ccccc21 (stereo not drawn) | cell-free assay | – | competition with immobilised ligand | 1 µM | remaining binding | 80% |
| COc1cc(/C=C/C(=O)CC(=O)/C=C/c2ccc(O)c(OC)c2)ccc1O | enzyme activity | inhibitor | – | 1 µM | activity vs control | 54% |
| COc1cc(-c2cc(-c3ccc(N4CCNCC4)cc3)cnc2C)cc(OC)c1OC | enzyme activity | inhibitor | – | 0.1 µM | inhibition | 1% |
| CCCCN(CCCC)C(=O)CN1C[C@H](c2cc(OC)c3c(c2)OCO3)[C@@H](C(=O)O)[C@@H]1CC(C)(C)CCC | cell-free assay | – | competition with immobilised ligand | 1 µM | remaining binding | 82.3% |
| CC/C(=N\NC(=O)NCc1cccc(O)c1)c1ccc(O)c(C)c1O | enzyme activity | inhibitor | – | 0.1 µM | inhibition | 2.1% |
| COc1cc(-c2cn(C3CCc4c(F)cccc4N(CC(F)(F)F)C3=O)nn2)ccc1-n1cnc(C)c1 (stereo not drawn) | cell-free assay | – | competition with immobilised ligand | 1 µM | remaining binding | 100% |
| Nc1ncnc2occ(-c3ccc(NC(=O)Nc4cc(C(F)(F)F)ccc4F)cc3)c12 | cell-free assay | inhibitor | – | 20 µM | remaining signal | 0.05% |
| Cc1nc(N2CC[C@@H](O)C2)ncc1-c1cc(C(F)(F)F)cc2[nH]ncc12 | binding | – | competition with immobilised ligand | 1 µM | remaining binding | 74% |
| N#Cc1cccc(Nc2nc3cc(C(=O)O)ccc3c3cncnc23)c1 | enzyme activity | inhibitor | radiometric | 1 µM | remaining activity | 3% |
| CNC(=O)Nc1ccc2c(c1)[C@@]1(CC2)OC(=O)N(CC(=O)N(Cc2ccc(F)cc2)[C@@H](C)C(F)(F)F)C1=O | cell-free assay | – | competition with immobilised ligand | 1 µM | remaining binding | 78% |
| O=C1Nc2ccc(Cl)cc2C1=Cc1cc(Cl)c(O)c(Cl)c1 | cell-free assay | – | – | 0.5 µM | remaining signal | 122% |
| Cc1ccc(Nc2nccc(N(C)c3ccc4c(C)n(C)nc4c3)n2)cc1S(N)(=O)=O | enzyme activity | inhibitor | – | 0.3 µM | inhibition | 7% |
| CCCS(=O)(=O)Nc1ccc(F)c(C(=O)c2c[nH]c3ncc(-c4ccc(Cl)cc4)cc23)c1F | enzyme activity | inhibitor | – | 1 µM | inhibition | < 10% |
| O=C(O)c1ccc2c(c1)nc(Nc1ccc3ccccc3c1)c1ccncc12 | enzyme activity | inhibitor | radiometric | 1 µM | remaining activity | 4% |
| Cc1c(NC(=O)c2cc(C(N)=O)nc3cc(F)ccc23)c(C(F)(F)F)nn1Cc1ccc(C#N)cc1 | cell-free assay | – | competition with immobilised ligand | 1 µM | remaining binding | 83% |
| O=C(O)c1ccc2c(c1)nc(NCCc1cccc(Cl)c1)c1ncncc12 | enzyme activity | inhibitor | radiometric | 1 µM | remaining activity | 36% |
| Clc1ccc(Nc2nnc(Cc3ccncc3)c3ccccc23)cc1 | cell-free assay | – | – | 0.5 µM | remaining signal | 101% |
| O=C(O)c1ccc2c(c1)nc(Nc1cccc(F)c1)c1ccncc12 | enzyme activity | inhibitor | radiometric | 1 µM | remaining activity | -1% |
| CCN(CC)CCNC(=O)c1c(C)[nH]c(/C=C2\C(=O)Nc3ccc(F)cc32)c1C | enzyme activity | inhibitor | – | 10 µM | inhibition | 89% |
| NS(=O)(=O)c1cc(NC(=O)Cc2ccccc2)ccc1Oc1cccc(Cl)c1 | cell-free assay | – | competition with immobilised ligand | 1 µM | remaining binding | 62% |
| O=C(O)c1ccc2c(c1)nc(NCc1ccccc1)c1ncncc12 | enzyme activity | inhibitor | radiometric | 1 µM | remaining activity | 39% |
| CC(=O)N1CCC(c2ccc(C(=O)NC3=NCCN3)cc2C(F)(F)F)CC1 | cell-free assay | – | competition with immobilised ligand | 1 µM | remaining binding | 100% |
| COc1cccc(CCNc2nc3cc(C(=O)O)ccc3c3cnccc23)c1 | enzyme activity | inhibitor | radiometric | 1 µM | remaining activity | 10% |
| CCOc1cc(-c2nncn2C)ccc1Nc1ncc2cc(C)nc(NCC(C)(C)C)c2n1 | enzyme activity | inhibitor | FRET | 1 µM | inhibition | < 15% |
| COc1cccc(Nc2nc3cc(C(=O)O)ccc3c3cnccc23)c1 | enzyme activity | inhibitor | radiometric | 1 µM | remaining activity | 2% |
| COc1cc2ncnc(Nc3ccc(Oc4ccccc4)cc3C)c2cc1OC | enzyme activity | inhibitor | – | 1 µM | inhibition | 3% |
